Results from ChEMBL document CHEMBL2406971, “Optimization of Arylamides as Novel, Potent and Brain-penetrant Antiprion Lead Compounds” (ACS Med Chem Lett, 2013).

Key:
[1] = Cytotoxicity against mouse ScN2a-cl3 cells after 5 days by calcein-AM assay; format: cell-based, N2a-cl3; conditions: read-out: LD50
Procedure, shortened: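 Run alongside every EC50 measurement. Toxicity toward ScN2a-cl3 cells scored with the fluorescent probe calcein-AM.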

Plasma = test: Cmax in CD-1 mouse plasma at 10 mg/kg, po after 6 hrs by LC/MS analysis; format: ADME, organism-based; parameters: dose 10 mg/kg, route oral; conditions: in vivo
[2] = AUC (0 to 6 hrs) in CD-1 mouse plasma at 10 mg/kg, po by LC/MS analysis; format: ADME, organism-based; parameters: time < 6 hr, dose 10 mg/kg, route oral
Brain = test: Cmax in CD-1 mouse brain at 10 mg/kg, po after 6 hrs by LC/MS analysis; format: ADME, organism-based; parameters: dose 10 mg/kg, route oral; conditions: in vivo
[3] = AUC (0 to 6 hrs) in CD-1 mouse brain at 10 mg/kg, po by LC/MS analysis; format: ADME, organism-based; parameters: time < 6 hr, dose 10 mg/kg, route oral
[4] = Ratio of drug level in brain to plasma in CD-1 mouse at 10 mg/kg, po; format: ADME, organism-based; parameters: dose 10 mg/kg, route oral; conditions: brain and plasma, read-out: BPR
Liver = test: Half life in mouse liver microsomes at 1 uM by LC/MS/MS analysis; format: ADME, Microsome

**Q.** For `CCN1CCN(c2ccc(NC(=O)c3ccc(-c4ccncc4)cc3)cc2)CC1`, which CC50 at 120 h [1] is on record?
**A.** > 10 µM

**Q.** For `CN1CCN(c2ccc(NC(=O)c3ccc(-c4ccccc4)cc3)cc2)CC1`, which CC50 at 120 h [1] is on record?
**A.** > 5 µM

**Q.** With `CC(C)N1CCN(c2ccc(NC(=O)c3ccc(-c4ccccn4)cc3)nc2)CC1` as the compound, how does the Cmax (Plasma) read?
**A.** 340 nM

**Q.** And the AUC(0-t) at 6 h [2]?
**A.** 1.26 µM·h

**Q.** And the Cmax (Brain)?
**A.** 6000 nM

**Q.** And the AUC(0-t) at 6 h [3]?
**A.** 22.3 µM·h

**Q.** And the CC50 at 120 h [1]?
**A.** > 10 µM

**Q.** What does the source list for `CC(C)N1CCN(c2ccc(NC(=O)c3ccc(-c4ccccc4)cc3)cc2)CC1`?
**A.** Kp [4]: ≤ 10; Cmax (Plasma): 270 nM; AUC(0-t) at 6 h [2]: 0.97 µM·h; Cmax (Brain): 2520 nM; AUC(0-t) at 6 h [3]: 7.48 µM·h; CC50 at 120 h [1]: > 10 µM

**Q.** With `CC(C)N1CCN(c2ccc(NC(=O)c3ccc(-c4ccccn4)cc3)cc2)CC1` as the compound, how does the Cmax (Plasma) read?
**A.** 320 nM

**Q.** What about the AUC(0-t) at 6 h [2] of the same compound?
**A.** 1.2 µM·h

**Q.** What about the Cmax (Brain) of the same compound?
**A.** 90 nM

**Q.** What about the AUC(0-t) at 6 h [3] of the same compound?
**A.** 0.28 µM·h

**Q.** And the CC50 at 120 h [1]?
**A.** > 10 µM

**Q.** Which Kp [4] does the source give for `CCN1CCN(c2ccc(NC(=O)c3ccc(-c4ccccc4)cc3)cc2)CC1` here?
**A.** ≤ 10

**Q.** And the Cmax (Plasma)?
**A.** 370 nM

**Q.** What about the AUC(0-t) at 6 h [2] of the same compound?
**A.** 1.09 µM·h

**Q.** What about the Cmax (Brain) of the same compound?
**A.** 7950 nM

**Q.** And the AUC(0-t) at 6 h [3]?
**A.** 25.4 µM·h

**Q.** What does the source list for `CCN1CCN(c2ccc(NC(=O)c3ccc(-c4ccccn4)cc3)cc2)CC1`?
**A.** t1/2 (Liver): 27 min; Cmax (Plasma): 280 nM; AUC(0-t) at 6 h [2]: 1.05 µM·h; Cmax (Brain): 6230 nM; AUC(0-t) at 6 h [3]: 24.2 µM·h; CC50 at 120 h [1]: > 10 µM

**Q.** Which Cmax (Plasma) does the source give for `CC(C)N1CCN(c2ccc(NC(=O)c3ccc(-c4ccccn4)cc3)c(F)c2)CC1` here?
**A.** 650 nM

**Q.** What about the AUC(0-t) at 6 h [2] of the same compound?
**A.** 1.46 µM·h

**Q.** And the Cmax (Brain)?
**A.** 17300 nM

**Q.** And the AUC(0-t) at 6 h [3]?
**A.** 39.8 µM·h

**Q.** And the CC50 at 120 h [1]?
**A.** > 10 µM

**Q.** Which Cmax (Plasma) does the source give for `CC(C)N1CCN(c2ccc(NC(=O)c3ccc(-c4ccccn4)cc3)cc2F)CC1` here?
**A.** 460 nM

**Q.** What about the AUC(0-t) at 6 h [2] of the same compound?
**A.** 2.28 µM·h

**Q.** What about the Cmax (Brain) of the same compound?
**A.** 6750 nM

**Q.** And the AUC(0-t) at 6 h [3]?
**A.** 28.7 µM·h

**Q.** What about the CC50 at 120 h [1] of the same compound?
**A.** > 10 µM

**Q.** For `CC(C)N1CCN(c2ccc(NC(=O)c3ccc(-c4ccccn4)cc3)cn2)CC1`, which CC50 at 120 h [1] is on record?
**A.** > 10 µM

**Q.** With `CCN1CCN(c2ccc(NC(=O)c3ccc(-c4cccnc4)cc3)cc2)CC1` as the compound, how does the t1/2 (Liver) read?
**A.** 29.2 min

**Q.** What about the Cmax (Plasma) of the same compound?
**A.** 210 nM

**Q.** What about the AUC(0-t) at 6 h [2] of the same compound?
**A.** 0.25 µM·h

**Q.** And the Cmax (Brain)?
**A.** 1440 nM

**Q.** And the AUC(0-t) at 6 h [3]?
**A.** 3.32 µM·h

**Q.** What about the CC50 at 120 h [1] of the same compound?
**A.** > 10 µM
